DSG3 Ab inh: inhibitors of pemphigus antibody binding to DSG3, primary screen, biochemical, bead-based, flow cytometry, scFv-GFP. 310,000 tested, 0.48% active. DSG3-coupled beads, scFv-anti-DSG3-GFP binding; active compounds read low. binding (percent of control), % at 10 µM;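 active = binding more than 3 SD below its plate's average and above zero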;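 also: hits lower antibody fragment binding to DSG3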
Mcl1 Noxa PPI: Mcl-1/Noxa binding inhibitors, primary screen, biochemical, TR-FRET, 1536-well | Induced myeloid leukemia cell differentiation protein Mcl-1 (Homo sapiens), Q07820 | TR-FRET Mcl-1/Noxa peptide binding, 2 h | inhibition, % at 21.7 µM | 220,000 tested, 1.5% active | AID 1022, 2008;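 active = compounds that cut the protein-peptide binding signal by more than 50% relative to plate controls in a single-dose test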;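 also: His-tagged Mcl-1 with rhodamine Noxa BH3 peptide and terbium anti-His antibody; 0% = Mcl-1 plus Noxa peptide wells and 100% = peptide-only wells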
Mcl1 Bid PPI: Mcl-1/Bid binding inhibitors, primary screen, biochemical, TR-FRET, 1536-well. Induced myeloid leukemia cell differentiation protein Mcl-1 (Homo sapiens), Q07820. TR-FRET Mcl-1/Bid-Dy647 peptide binding. inhibition, % at 21.7 µM. 220,000 tested, 0.97% active;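 active = compounds that cut the binding signal by more than half at the single screening dose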;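 also: His-tagged Mcl-1 with europium anti-His antibody binding Bid BH3 peptide; 0% = Mcl-1 plus peptide wells and 100% = peptide-only wells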
Bim-Mcl-1: inhibitors of Bim peptide binding to Mcl-1, primary screen, biochemical, bead-based flow cytometry, multiplex. Bim peptide-Mcl-1 binding. inhibition, % at 10 µM. 190,000 tested, 0.1% active; in the data active = inhibition above about 40%;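 also: 0% = no compound tracer wells and 100% = peptide blocker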
MCL1 BIM primary: inhibitors of MCL1 binding to BIM-BH3, primary screen, biochemical, fluorescence polarization; GST-MCL1 / FITC-Bim-BH3 fluorescence polarization; inhibition, % at 10.9 µM; 320,000 tested, 0.68% active; AID 2057, 2009;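 active = inhibition above the mean inhibition of all tested compounds plus 3 SD, set per campaign, cut at about 40% in these data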;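 also: 0% = DMSO wells and 100% = unlabeled Bim-BH3 peptide control; higher means more loss of mP so more displacement of Bim peptide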
T cell modulator: modulators of CD8 T cell-vesicle binding, primary screen, mouse 2C CD8+ T cells, flow cytometry. response (vesicle binding), % at 7 µM. 330,000 tested, 0.068% active. 2C CD8+ T cell-vesicle binding; active compounds read low. AID 2052, 2009;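 active = response, share of CD8 T cells binding vesicles, and their 90th percentile fluorescence all below set limits, cut at about 80% in these data, passing the limit was not always enough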;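 also: values below 100% mean blocked vesicle binding to the CD8+ T cells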
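Assay system: 2C TCR transgenic mouse naive CD8+ T cells, MACS-purified | Read-out: CD8+ gate FL2 mean fluorescence as % of same-row positive control | Signal: High-throughput flow cytometry with anti-B7-1 and anti-CD8 staining | Timing: Binding step 1.5 h, 37 °C, antibody labelling 20 min, ice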
Bcl-xL conf: Bcl-xL inhibitors blocking Bim BH3 binding, confirmation, counter-screen for MCL1 inhibitor project, biochemical, fluorescence polarization; shares compounds with MCL1 BIM primary; GST-Bcl-xL / FITC-Bim BH3 peptide FP binding; inhibition, % at 10.9 µM; 1,700 tested, 54% active; AID 2166, 2009;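 active = inhibition above a cutoff equal to the mean inhibition of all tested compounds plus 3 SD, cut at about 30% in these data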;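 also: 0% = DMSO wells and 100% = unlabeled Bim BH3 control peptide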
MCL1 inh confirm: inhibitors of MCL1 binding to BIM-BH3, confirmation, biochemical, fluorescence polarization, triplicate. shares compounds with MCL1 BIM primary. GST-MCL1 / FITC-Bim-BH3 fluorescence polarization. inhibition, % at 10.9 µM. 1,700 tested, 61% active. AID 2168, 2009;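 active = inhibition above the average of all tested compounds plus 3 SD, cut at about 40% in these data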;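 also: 0% = DMSO wells and 100% = unlabeled Bim-BH3 control peptide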
* hit, by the source's call; / = not tested or not shown. Rows were chosen to be rich in hits. Some 2.3% of all compounds tested hit in one or more screens of this group.

SMILES	DSG3 Ab inh	Mcl1 Noxa PPI	Mcl1 Bid PPI	Bim-Mcl-1	MCL1 BIM primary	T cell modulator	Bcl-xL conf	MCL1 inh confirm
CCOc1ncccc1C(=O)OCC(=O)NCc1cccs1	/	/	/	/	/	487.7	/	/
O=C(O)c1ccc2c(c1)C(=O)/C(=C/c1ccccc1)C2=O	100.7	64.3*	-19.7	4.0	91.8*	324.3	45.4*	65.9*
CC(=O)Oc1ccc2c(c1)O/C(=C\c1ccncc1)C2=O	101.7	5.7	-13.2	/	151.2*	106.9	89.7*	115.3*
COc1ccc(C2=CC(=O)C[C@H](CN3C(=O)c4ccccc4C3=O)N(C(=O)OC(C)(C)C)O2)cc1	102.6	/	/	/	/	/	/	/
N#Cc1c(SCC(=O)Nc2nc3ccccc3s2)sc2c(O)cc(=O)[nH]c12	95.1	/	/	/	57.3*	551.7	26.4	71.6*
C=CCNC(=O)/C(C#N)=C/c1ccccc1[N+](=O)[O-]	101.6	18.4	-2.7	-8.0	51.3*	482.4	25.8	21.9
O=C(O)c1cc(O)c2c(c1)C(=O)c1cc(O)cc(O)c1C2=O	103.1	61.7*	6.8	1.0	40.6*	402.5	20.9	33.9
CC(C)C(C(=O)O)N1C(=O)/C(=C/c2cccn2C)SC1=S (stereo not given)	97.1	38.9	-28.1	-1.0	-164.5	558.0	/	/
Cc1c(NC(=O)C(C)OC(=O)c2cc(-c3cccc4ccccc34)nc3ccccc23)c(=O)n(-c2ccccc2)n1C (stereo not given)	82.9	13.4	0.6	-3.0	86.4*	704.0	26.1	30.4
NC(=O)CC(NC(=O)Cc1ccc(Br)cc1)c1ccc(N2CCc3ccccc3C2)c([N+](=O)[O-])c1 (stereo not given)	98.6	/	/	/	9.1	485.3	/	/
NS(=O)(=O)c1ccc(NCc2cnc3ccccc3n2)cc1	100.4	/	/	/	/	/	/	/
COc1cc(NC(=S)N2CCN(CCO)CC2)cc(OC)c1	119.6	/	/	/	81.5*	219.3	18.1	29.9
O=C(Cc1ccc(S(=O)(=O)N2CCOCC2)s1)N1CCN(S(=O)(=O)c2cccc(Cl)c2)CC1	88.0	/	/	/	-12.0	249.9	/	/
C/C(CC(=O)NC12CC3CC(CC(C3)C1)C2)=N\NC(=O)c1cnccn1	103.8	-13.1	-13.2	1.0	12.8	205.9	/	/
O=C1N=C(N2C=CC(=C3C=CNC=C3)C=C2)/C(=C/N=NC(=O)c2ccccc2O)S1	107.1	/	/	/	114.7*	330.1	84.0*	114.0*
CC(=O)Nc1ccc2nc3c(=O)n(C)c(=O)n(C)c3nc2c1	/	57.5*	-21.0	/	190.3*	109.0	145.6*	190.1*
CN(Cc1ccccc1)C(=O)c1[nH]cnc1C(=O)NCC(=O)OCc1ccccc1	108.3	/	/	/	5.7	647.8	/	/
CC12CCC(O)CC1=CCC1C2CCC2(C)c3[nH]ncc3CC12 (stereo not given)	95.3	/	/	/	/	/	/	/
Cc1ccc(C(=O)OCC(=O)NC(=O)c2ccc(C(C)(C)C)cc2)c(O)c1	100.7	/	/	/	69.8*	307.7	-4.4	-5.8
O=Cc1c(Sc2ccccn2)nc2ccccn2c1=O	102.0	-3.1	0.0	-5.0	63.1*	93.5	3.0	8.4
O=C(Nc1ccccc1)Nc1n[nH]c2nnc(-c3ccccc3)c(-c3ccccc3)c12	96.8	/	/	/	-9.2	216.8	/	/

Assay outcomes deposited in PubChem BioAssay by several laboratories.
